# Like-named read-outs stand apart in the source and are kept apart here.
# Columns and labels:
# mice [1] = assay: Elevated plus maze; format: in vivo, mouse; conditions: 30 minutes and 4 hours post single s.c. injection
# In short: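 Elevated plus maze in mice given a single subcutaneous injection of test compound or a reference psychedelic. Time in open vs closed arms and arm entries are scored at 30 min and 4 h post-injection. n=10/group, mean ± S.E.M. Analysis is two-way ANOVA with Dunnett's post hoc test.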
# 5-HT2A receptor [2] = target: T1, 5-HT2A receptor (Homo sapiens, UniProt P28223); assay: Calcium flux assay; format: cell-based
# T1 sequence (P28223 whole entry): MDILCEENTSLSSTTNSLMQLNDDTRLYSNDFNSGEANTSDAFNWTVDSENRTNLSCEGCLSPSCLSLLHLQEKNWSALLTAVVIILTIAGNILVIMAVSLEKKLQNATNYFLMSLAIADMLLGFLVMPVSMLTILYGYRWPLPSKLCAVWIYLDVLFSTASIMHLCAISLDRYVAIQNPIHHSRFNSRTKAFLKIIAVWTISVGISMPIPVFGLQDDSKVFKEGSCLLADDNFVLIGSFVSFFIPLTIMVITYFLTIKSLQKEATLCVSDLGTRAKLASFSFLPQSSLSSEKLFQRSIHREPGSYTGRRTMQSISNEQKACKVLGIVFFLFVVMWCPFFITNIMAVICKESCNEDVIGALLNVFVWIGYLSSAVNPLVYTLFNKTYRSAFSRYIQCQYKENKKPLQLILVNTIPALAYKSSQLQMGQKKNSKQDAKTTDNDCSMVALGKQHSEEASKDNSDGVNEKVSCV
# In short: (§1)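 Flp-In 293 T-Rex cells stably carry tetracycline-inducible human 5-HT2A or 5-HT2C. Expression is induced with tetracycline (2 ug/mL) the day before, with about 7,500 cells/well in 1% dialyzed FBS. Cells are loaded with Fluo-4 Direct for 1 h at 37°C in HBSS/20 mM HEPES pH 7.4 with 2.5 mM probenecid, then held 15 min at RT. Fluorescence is read 10 s baseline, then 5-10 min after drug. Peak fold-over-basal or AUC is normalized to % 5-HT, with EC50/Emax from nonlinear regression.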
# rabbits = conditions: cited from earlier work
# 5-HT2A receptor [3] = target: T1, 5-HT2A receptor; assay: G protein; format: cell-based
# patients = conditions: cited from earlier work
# mice [4] = assay: Novelty suppressed feeding; format: in vivo, mouse; conditions: 7 days post-drug administration; 10mg/kg
# 5-HT1B receptor = 5-HT1B receptor (Homo sapiens, UniProt P28222); assay: 5-HTome G protein activation BRET screen; format: cell-based; conditions: 5-HTome screen
# 5-HT1B receptor, sequence (P28222 whole entry): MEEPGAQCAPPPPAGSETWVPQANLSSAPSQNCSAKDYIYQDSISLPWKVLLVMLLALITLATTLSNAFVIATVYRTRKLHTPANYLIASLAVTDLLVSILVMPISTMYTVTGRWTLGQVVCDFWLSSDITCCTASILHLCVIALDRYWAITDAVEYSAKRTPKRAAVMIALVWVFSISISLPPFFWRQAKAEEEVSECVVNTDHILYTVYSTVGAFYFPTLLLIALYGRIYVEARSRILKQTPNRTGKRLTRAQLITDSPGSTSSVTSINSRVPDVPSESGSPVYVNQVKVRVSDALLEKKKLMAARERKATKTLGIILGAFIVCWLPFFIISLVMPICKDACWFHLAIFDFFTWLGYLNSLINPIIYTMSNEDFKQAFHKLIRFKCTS
# In short: (§2)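 Human 5-HT receptors (12 in the panel) are tested by G protein-dissociation BRET2. Cells are reverse-transfected about 48 h before assay with receptor:Gα-Rluc8:Beta:GFP2-γ (TRUPATH) at 1:1:1:1 and plated in 1% dFBS. Drug is added in HBSS/20 mM HEPES pH 7.4 with 0.3% BSA and 0.03% ascorbic acid, then incubated 60 min at 37°C. Coelenterazine 400a is 5 uM final. The 510/400 ratio is normalized to % positive control, with EC50/Emax from log(agonist) vs response. Three independent experiments in triplicate.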
# 5-HT1F receptor = 5-HT1F receptor (Homo sapiens, UniProt P30939); assay: 5-HTome G protein activation BRET screen; format: cell-based; conditions: 5-HTome screen
# 5-HT1F receptor, sequence (P30939 whole entry): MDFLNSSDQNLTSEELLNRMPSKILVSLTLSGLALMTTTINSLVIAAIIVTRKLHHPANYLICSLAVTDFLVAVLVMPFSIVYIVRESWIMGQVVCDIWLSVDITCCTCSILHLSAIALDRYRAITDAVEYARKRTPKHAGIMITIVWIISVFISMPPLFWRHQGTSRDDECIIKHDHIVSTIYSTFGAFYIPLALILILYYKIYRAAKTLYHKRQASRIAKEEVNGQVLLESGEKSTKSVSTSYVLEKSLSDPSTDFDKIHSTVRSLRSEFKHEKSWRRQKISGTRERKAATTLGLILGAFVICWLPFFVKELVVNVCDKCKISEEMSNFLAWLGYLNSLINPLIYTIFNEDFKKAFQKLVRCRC
# In short: as §2
# cats = conditions: 10 mg/kg, s.c., versus (R)-DOM 0.5 mg/kg; cited from earlier work
# rats = conditions: 10 mg/kg, s.c. or i.p. ref 12, 13; cited from earlier work
# mice [5] = assay: Head twitch response; format: in vivo, mouse
# 5-HT2C receptor [6] = target: T2, 5-HT2C receptor (Homo sapiens, UniProt P28335); assay: Calcium flux assay; format: cell-based; conditions: relative to 5-HT
# T2 sequence (P28335 33-458): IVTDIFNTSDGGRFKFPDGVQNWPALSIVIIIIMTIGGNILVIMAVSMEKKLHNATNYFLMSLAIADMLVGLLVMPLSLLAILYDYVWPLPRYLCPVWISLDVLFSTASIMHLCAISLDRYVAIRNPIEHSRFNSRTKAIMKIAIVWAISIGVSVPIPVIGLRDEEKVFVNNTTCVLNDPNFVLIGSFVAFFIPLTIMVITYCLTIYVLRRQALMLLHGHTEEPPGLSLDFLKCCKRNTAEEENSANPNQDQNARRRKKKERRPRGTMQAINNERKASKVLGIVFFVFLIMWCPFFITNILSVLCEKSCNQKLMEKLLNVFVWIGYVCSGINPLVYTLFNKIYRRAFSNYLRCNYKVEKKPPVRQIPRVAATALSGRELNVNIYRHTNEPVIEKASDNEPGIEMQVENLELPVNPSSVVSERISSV
# In short: as §1
# 5-HT1e receptor = 5-HT1e receptor (Homo sapiens, UniProt P28566); assay: 5-HTome G protein activation BRET screen; format: cell-based; conditions: 5-HTome screen
# 5-HT1e receptor, sequence (P28566 whole entry): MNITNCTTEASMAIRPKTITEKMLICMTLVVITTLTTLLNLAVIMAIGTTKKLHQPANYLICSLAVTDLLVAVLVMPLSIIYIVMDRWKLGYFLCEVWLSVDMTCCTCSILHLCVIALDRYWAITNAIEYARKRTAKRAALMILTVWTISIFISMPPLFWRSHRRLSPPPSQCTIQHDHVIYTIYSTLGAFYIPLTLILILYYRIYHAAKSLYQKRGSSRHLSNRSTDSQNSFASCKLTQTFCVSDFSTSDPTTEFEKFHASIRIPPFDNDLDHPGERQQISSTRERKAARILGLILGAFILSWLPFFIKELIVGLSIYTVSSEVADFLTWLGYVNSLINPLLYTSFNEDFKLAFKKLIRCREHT
# In short: as §2
# [7] = tested on: auxilin knockout (KO) mice; assay: Auxilin KO Parkinson's model, balance beam; format: in vivo, mouse; conditions: 10 mg/kg i.p., 15 to 30 minutes after treatment
# In short: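 Auxilin KO and WT mice aged 9-12 months, sex balanced, n=5-7/group. Vehicle is 0.85% saline i.p. at 10 ml/kg. Test compound is 10 mg/kg i.p. in 0.85% saline with 2 molar equivalents of glacial acetic acid, at 10 ml/kg. Baseline testing is done one week before treatment and repeated 15-30 min post-dose. Balance beam: mice walk a raised narrow beam to a safety box, scored as average crossing time and crossings per minute. Mean ± S.E.M.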
# mice [8] = assay: Open field test; format: in vivo, mouse; conditions: for effect on general locomotion: s.c.
# humans = conditions: cited from earlier work
# [9] = tested on: auxilin knockout (KO) mice; assay: Auxilin KO Parkinson's model, hind limb clasping; format: in vivo, mouse; conditions: 10 mg/kg i.p., 15 to 30 minutes after treatment
# In short: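 Auxilin KO and WT mice aged 9-12 months, sex balanced, n=5-7/group, treated i.p. with vehicle (0.85% saline) or test compound at 10 mg/kg in saline with 2 molar equivalents of acetic acid, at 10 ml/kg. Testing is done one week pre-treatment and 15-30 min post-dose. Mice are held by the tail base and lowered for 30 s. Clasping is scored 0 (none), 1 (one limb) or 2 (both limbs), and total clasping duration is recorded. Kruskal-Wallis with Dunn's post hoc test.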
# 5-HT1A receptor = 5-HT1A receptor (Homo sapiens, UniProt P08908); assay: 5-HTome G protein activation BRET screen; format: cell-based; conditions: 5-HTome screen
# 5-HT1A receptor, sequence (P08908 whole entry): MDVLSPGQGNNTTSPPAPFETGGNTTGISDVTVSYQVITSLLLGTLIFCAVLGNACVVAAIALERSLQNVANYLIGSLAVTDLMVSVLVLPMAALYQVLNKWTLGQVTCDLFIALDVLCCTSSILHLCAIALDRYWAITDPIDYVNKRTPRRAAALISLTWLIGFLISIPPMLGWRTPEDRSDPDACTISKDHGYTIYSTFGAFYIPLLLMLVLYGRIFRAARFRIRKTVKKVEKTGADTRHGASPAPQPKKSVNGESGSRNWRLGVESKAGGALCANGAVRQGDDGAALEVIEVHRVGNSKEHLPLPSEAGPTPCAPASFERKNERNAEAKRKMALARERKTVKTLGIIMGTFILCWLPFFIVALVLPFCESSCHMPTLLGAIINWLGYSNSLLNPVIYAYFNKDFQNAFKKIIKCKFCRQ
# In short: as §2
# 5-HT2B receptor = 5-HT2B receptor (Homo sapiens, UniProt P41595); assay: G protein; format: cell-based
# 5-HT2B receptor, sequence (P41595 whole entry): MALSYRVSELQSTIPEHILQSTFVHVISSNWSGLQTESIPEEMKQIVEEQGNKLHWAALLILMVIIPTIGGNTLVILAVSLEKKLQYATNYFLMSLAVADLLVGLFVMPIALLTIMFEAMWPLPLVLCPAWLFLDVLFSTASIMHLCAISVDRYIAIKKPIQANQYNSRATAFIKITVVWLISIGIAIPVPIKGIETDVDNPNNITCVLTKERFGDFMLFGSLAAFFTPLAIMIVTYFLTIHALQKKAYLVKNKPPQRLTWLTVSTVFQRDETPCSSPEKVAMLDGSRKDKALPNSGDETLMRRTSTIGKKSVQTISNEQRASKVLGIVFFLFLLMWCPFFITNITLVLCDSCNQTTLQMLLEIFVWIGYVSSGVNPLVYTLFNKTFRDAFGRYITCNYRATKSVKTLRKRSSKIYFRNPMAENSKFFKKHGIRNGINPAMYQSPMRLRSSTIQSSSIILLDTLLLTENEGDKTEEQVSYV
# 5-HT2A receptor [10] = target: T1, 5-HT2A receptor; assay: Radioligand displacement assay; format: binding; conditions: standard radioligand 125I-DOI
# 5-HT2C receptor [11] = target: T2, 5-HT2C receptor; assay: G protein; format: cell-based
# 5-HT1D receptor = 5-HT1D receptor (Homo sapiens, UniProt P28221); assay: 5-HTome G protein activation BRET screen; format: cell-based; conditions: 5-HTome screen
# 5-HT1D receptor, sequence (P28221 whole entry): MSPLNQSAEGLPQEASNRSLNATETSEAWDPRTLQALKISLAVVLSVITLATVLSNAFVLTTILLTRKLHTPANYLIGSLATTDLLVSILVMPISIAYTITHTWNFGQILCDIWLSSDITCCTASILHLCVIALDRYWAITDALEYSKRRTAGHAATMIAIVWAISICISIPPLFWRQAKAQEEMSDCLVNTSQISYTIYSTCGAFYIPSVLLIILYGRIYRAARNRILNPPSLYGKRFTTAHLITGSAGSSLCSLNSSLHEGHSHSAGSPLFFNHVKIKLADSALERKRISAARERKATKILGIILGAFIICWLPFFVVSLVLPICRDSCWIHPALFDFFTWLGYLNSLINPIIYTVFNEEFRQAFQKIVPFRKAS
# In short: as §2
# [12] = read-out: EC50 (Gq), Gq dissociation BRET
compound,measurement,setting,value
CC[C@@H](N)Cc1cc(OC)c(C)cc1OC [(R)-Ariadne],effect on open arm entries and time,mice [1],acute anxiogenic-like effect
same,EC50,5-HT2A receptor [2]; read-out: EC50 (calcium flux),30 nM
same,Emax (calcium flux),5-HT2A receptor [2]; relative to 5-HT,96%
same,shift in potency between (R)-DOM and (R)-Ariadne,rabbits,25 fold
same,EC50,5-HT2A receptor [3]; 5-HTome screen,< 1000 nM
same,Emax,5-HT2A receptor [3]; 5-HTome screen,> 70%
same,EC50,5-HT2A receptor [3]; [12],149 nM
same,effect in geriatric senile subjects,patients; 50 mg per day ref 8,"Improvement in alertness, mobility and sociability"
same,effect in subjects with Parkinson's disease,patients; 100 mg per day ref 8,nearly complete remission of symptoms
same,effect in patients with schizophrenia and bipolar disorder,patients; 50-100 mg per day ref 8,rapid remission of psychotic symptoms
same,latency to bite food pellets,mice [4],dose-dependent trend toward reducing latency to bite
same,EC50,5-HT1B receptor,4000 nM
same,EC50,5-HT1F receptor,300 to 600 nM
same,DOM-like effects,cats,nearly no DOM-like effects
same,avoidance behavior,rats,improved avoidance behavior
same,"HTR after pretreatment with 5-HT2A antagonist MDL100,907 (volinanserin)",mice [5]; MDL100907 0.01 and 0.032 mg/kg ip 15 min prior,completely inhibited
same,dose of peak (maximum) HTR,mice [5]; s.c.,10 mg/kg
same,Emax (calcium flux),5-HT2C receptor [6],60%
same,EC50,5-HT1e receptor,300 to 600 nM
same,"number of balance beam runs, Aux-KO mice post-treatment",[7],significantly higher and comparable to WT mice
same,effect on general locomotion,mice [8]; 10 mg/kg,minor sedative effect
same,effect on general locomotion,mice [8]; 30 mg/kg,marked sedation
same,time in the center of the arena,"mice [8]; mouse, in vivo",trend for spending less time in the center of the arena
same,hallucinogenic / psychoactive effect,humans; 25 mg p.o. ref 6,no hallucinogenic effect but a mild threshold psychoactive effect
same,psychedelic effects,"humans; 100-300 mg, geriatric senile subjects ref 38",no psychedelics effects
same,hallucinogenic effects,"humans; up to 270 mg, healthy subjects ref 14",No hallucinations or perceptual alterations were observed
same,hallucinogenic effects,"humans; up to (and beyond) 100 mg per day, route not specified ref 8",no hallucinations
same,hallucinogenic effects,"humans; up to (and beyond) 100 mg per day, route not specified ref 8, listed as BL-3912A",lack of hallucinogenic effects
same,"clasping duration, Aux-KO mice",[9],down to zero
same,"clasping score, Aux-KO mice",[9],down to zero
same,EC50,5-HT1A receptor,300 to 600 nM
same,EC50,5-HT2B receptor; 5-HTome screen,< 1000 nM
same,Emax,5-HT2B receptor; 5-HTome screen,> 70%
same,EC50,5-HT2B receptor; [12],739 nM
same,Ki,5-HT2A receptor [10],53 nM
same,EC50,5-HT2C receptor [11]; 5-HTome screen,< 1000 nM
same,Emax,5-HT2C receptor [11]; 5-HTome screen,> 70%
same,EC50,5-HT2C receptor [11]; [12],249 nM
same,EC50,5-HT1D receptor,300 to 600 nM
